Assay results collected from several papers.
Lines come from different studies, so protocols differ.
Organism: Plasmodium falciparum
Effect on: parasite growth

CN1CCCN(S(=O)(=O)c2ccc(-c3ccc4ncnc(Nc5ccc(OCc6cccc(F)c6)c(Cl)c5)c4c3)cc2)CC1
EC50 (SYBR Green; W2; drug-resistant strain, blood stage): 52 nM

OC(c1cc(C(F)(F)F)nc2c(C(F)(F)F)cccc12)C1CCCCN1 (centres unmarked)
EC50 (SYBR Green; 3D7): 20.3 nM

Cc1cc(N[C@H]2CCc3ccc(Cl)cc3C2)n2nc(C(C)(F)F)nc2n1
EC50 (K1; drug-resistant strain, blood stage): 1.7 nM

CN1CCN(S(=O)(=O)c2ccc(-c3ccc4ncnc(Nc5ccc(OCc6cccc(F)c6)c(Cl)c5)c4c3)cc2)CC1
EC50 (SYBR Green; W2; drug-resistant strain, blood stage): 44 nM

COCC(C)n1c(SCC(=O)Nc2cc(C(F)(F)F)ccc2Cl)nc2ccccc2c1=O (centres unmarked)
EC50 (SYBR Green; 3D7): 356 nM

Cc1c2oc3c(C)ccc(C(=O)N[C@@H]4C(=O)N[C@H](C(C)C)C(=O)N5CCC[C@H]5C(=O)N(C)CC(=O)N(C)[C@@H](C(C)C)C(=O)O[C@@H]4C)c3nc-2c(C(=O)N[C@@H]2C(=O)N[C@H](C(C)C)C(=O)N3CCC[C@H]3C(=O)N(C)CC(=O)N(C)[C@@H](C(C)C)C(=O)O[C@@H]2C)c(N)c1=O
EC50 (SYBR Green; 3D7; blood stage): 1000 nM

Cc1cc(NC2Cc3cc(F)c(F)cc3C2)n2nc(C(C)(F)F)nc2n1
EC50 (DD2; drug-resistant strain, blood stage): 43 nM

COc1cc2[nH]c(C)c(-c3ccc(Oc4ccc(OC(F)(F)F)cc4)cc3)c(=O)c2cc1Cl
EC50 (SYBR Green; TM90; 72 h, drug-resistant strain, blood stage): 1 nM

C[C@H]1[C@@H](O)O[C@@H]2O[C@@]3(C)CC[C@H]4[C@H](C)CC[C@@H]1[C@@]24OO3
EC50 (SYBR Green; 3D7): 3.56 nM

CCN(CC)CCCC(C)Nc1ccnc2cc(Cl)ccc12 (centres unmarked)
EC50 (SYBR Green; TM90; 72 h, drug-resistant strain, blood stage): 89 nM

COc1cc2[nH]c(C)c(-c3ccccc3)c(=O)c2cc1Cl
EC50 (W2; drug-resistant strain, blood stage): 26.2 nM
